The subject of assay [1] is HUVEC. The assay is described as follows: Growth inhibition of HUVEC at 10 uM after 72 hrs by CellTiter-Glo assay relative to control. Format: functional. Particulars: Homo sapiens, read-out: GI. In outline: (§1)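 Cells in exponential phase seeded at 2000–4000 cells/well, then exposed 72 h at 37 °C, 5% CO2 with 0.1% final DMSO. Single-point screen at 10 μM final. […] Read-out was CellTiter-Glo luminescence.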
On the technique in general: Cellular ATP, detected with luciferase, serves as a proxy for viable cell number.

Another assay relates to A-431. The assay is described as follows: Growth inhibition of human A431 cells at 10 uM after 72 hrs by CellTiter-Glo assay relative to control. In kind it is functional. The note with it: A-431, 72 h, read-out: GI. In a few lines:
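A431 cells seeded at 2000–4000 cells/well and treated with 10 μM final compound, 0.1% DMSO, for 72 h at 37 °C, 5% CO2. Viability read by CellTiter-Glo. Inhibition ratio = 1 − Vsample/Vvehicle control; triplicate.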

The test system of assay [2] is MDA-MB-435. The assay is described as follows: Growth inhibition of human MDA-MB-435 cells after 72 hrs by CellTiter-Glo assay. In kind it is functional, cell-based. Particulars: MDA-MB-435, 72 h. In outline:
as §1

Assay [3] deals with MDA-MB-435. The assay is described as follows: Growth inhibition of human MDA-MB-435 cells at 10 uM after 72 hrs by CellTiter-Glo assay relative to control. Format: functional. Particulars: MDA-MB-435, 72 h, read-out: GI. In a few lines: as §1
Assay [4] deals with HUVEC. The assay is described as follows: Growth inhibition of HUVEC after 72 hrs by CellTiter-Glo assay. In kind it is functional, cell-based. The note with it: Homo sapiens. In outline:
as §1

In assay [5] the target is T1, Vascular endothelial growth factor receptor 2 (Homo sapiens, UniProt P35968).
T1 sequence (P35968 whole entry): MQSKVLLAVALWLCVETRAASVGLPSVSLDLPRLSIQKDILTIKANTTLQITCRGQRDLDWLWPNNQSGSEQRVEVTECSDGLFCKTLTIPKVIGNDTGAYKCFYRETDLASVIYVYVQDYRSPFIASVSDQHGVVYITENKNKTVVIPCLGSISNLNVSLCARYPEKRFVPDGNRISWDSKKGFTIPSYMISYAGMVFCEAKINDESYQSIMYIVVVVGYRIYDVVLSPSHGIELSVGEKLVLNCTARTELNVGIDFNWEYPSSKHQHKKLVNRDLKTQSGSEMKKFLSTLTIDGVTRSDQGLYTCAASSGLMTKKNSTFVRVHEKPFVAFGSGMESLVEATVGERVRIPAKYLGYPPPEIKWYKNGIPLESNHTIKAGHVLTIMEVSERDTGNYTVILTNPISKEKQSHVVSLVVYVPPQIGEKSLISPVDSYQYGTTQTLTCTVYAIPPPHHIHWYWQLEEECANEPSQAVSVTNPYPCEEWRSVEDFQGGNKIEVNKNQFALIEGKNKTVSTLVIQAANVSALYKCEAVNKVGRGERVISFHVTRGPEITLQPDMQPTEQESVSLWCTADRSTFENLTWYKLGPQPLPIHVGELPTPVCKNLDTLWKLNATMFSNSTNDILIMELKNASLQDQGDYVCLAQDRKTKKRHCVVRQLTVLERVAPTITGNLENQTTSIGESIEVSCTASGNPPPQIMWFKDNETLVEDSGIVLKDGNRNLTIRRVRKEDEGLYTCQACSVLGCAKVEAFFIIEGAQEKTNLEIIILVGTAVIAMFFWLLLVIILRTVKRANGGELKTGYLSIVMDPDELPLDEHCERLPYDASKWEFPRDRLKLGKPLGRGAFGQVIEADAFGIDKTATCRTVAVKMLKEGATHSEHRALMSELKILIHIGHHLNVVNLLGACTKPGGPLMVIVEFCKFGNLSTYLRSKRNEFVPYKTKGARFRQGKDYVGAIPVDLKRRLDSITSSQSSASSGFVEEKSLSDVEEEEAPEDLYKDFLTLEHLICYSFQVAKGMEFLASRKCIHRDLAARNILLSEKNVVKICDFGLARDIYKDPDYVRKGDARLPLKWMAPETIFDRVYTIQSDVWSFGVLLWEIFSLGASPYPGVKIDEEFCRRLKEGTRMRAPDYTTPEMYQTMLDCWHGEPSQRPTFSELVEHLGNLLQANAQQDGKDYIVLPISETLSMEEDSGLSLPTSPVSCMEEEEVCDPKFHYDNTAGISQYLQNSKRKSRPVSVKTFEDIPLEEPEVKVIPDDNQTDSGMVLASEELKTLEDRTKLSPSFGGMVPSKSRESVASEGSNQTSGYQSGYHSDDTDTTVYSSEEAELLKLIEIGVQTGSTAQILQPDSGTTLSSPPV
In assay [6] the target is T1, Vascular endothelial growth factor receptor 2. The note with it: at 10 µM.
For assay [7], the target named is Vascular endothelial growth factor receptor 3 (Homo sapiens) (UniProt P35916). Kind of assay: Inhibition of human Flt4 at 0.5 uM relative to control.
Chain of Vascular endothelial growth factor receptor 3 (Homo sapiens) (P35916 whole entry): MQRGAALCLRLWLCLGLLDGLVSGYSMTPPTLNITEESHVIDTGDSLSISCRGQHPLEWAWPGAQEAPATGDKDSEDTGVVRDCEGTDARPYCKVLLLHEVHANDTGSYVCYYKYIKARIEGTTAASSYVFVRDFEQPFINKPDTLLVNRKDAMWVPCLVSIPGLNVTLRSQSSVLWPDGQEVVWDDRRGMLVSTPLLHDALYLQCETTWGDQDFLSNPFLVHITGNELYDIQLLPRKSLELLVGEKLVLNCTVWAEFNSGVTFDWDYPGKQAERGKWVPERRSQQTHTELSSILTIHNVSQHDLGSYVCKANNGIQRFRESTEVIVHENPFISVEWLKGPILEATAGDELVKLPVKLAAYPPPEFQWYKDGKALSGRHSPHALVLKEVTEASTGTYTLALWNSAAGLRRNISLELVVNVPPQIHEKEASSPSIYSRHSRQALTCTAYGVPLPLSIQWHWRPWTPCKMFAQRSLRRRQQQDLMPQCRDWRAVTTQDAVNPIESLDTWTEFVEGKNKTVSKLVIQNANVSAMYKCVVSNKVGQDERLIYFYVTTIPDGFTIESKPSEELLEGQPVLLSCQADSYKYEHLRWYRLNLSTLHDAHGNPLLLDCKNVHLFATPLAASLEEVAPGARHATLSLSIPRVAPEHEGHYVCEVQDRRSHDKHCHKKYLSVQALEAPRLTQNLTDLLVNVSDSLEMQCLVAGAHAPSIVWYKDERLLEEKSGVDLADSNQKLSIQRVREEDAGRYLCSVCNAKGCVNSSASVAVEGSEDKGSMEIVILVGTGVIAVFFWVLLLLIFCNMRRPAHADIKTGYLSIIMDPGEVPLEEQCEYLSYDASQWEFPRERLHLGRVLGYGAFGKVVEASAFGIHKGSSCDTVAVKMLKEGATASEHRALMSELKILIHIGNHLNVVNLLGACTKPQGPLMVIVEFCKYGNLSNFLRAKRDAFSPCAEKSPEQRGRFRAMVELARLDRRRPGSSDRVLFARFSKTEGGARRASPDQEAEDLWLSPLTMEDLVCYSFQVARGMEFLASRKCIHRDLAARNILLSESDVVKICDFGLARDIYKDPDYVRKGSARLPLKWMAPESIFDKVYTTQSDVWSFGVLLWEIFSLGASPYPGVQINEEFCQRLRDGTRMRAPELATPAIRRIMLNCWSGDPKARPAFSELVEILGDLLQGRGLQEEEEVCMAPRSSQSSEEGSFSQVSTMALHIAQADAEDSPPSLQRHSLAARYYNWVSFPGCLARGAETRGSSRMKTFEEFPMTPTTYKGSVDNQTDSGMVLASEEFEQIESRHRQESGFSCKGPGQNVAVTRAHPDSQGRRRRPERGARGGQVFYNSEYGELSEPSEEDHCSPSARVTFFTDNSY
Assay [8] has as its target Ephrin type-A receptor 5 (Homo sapiens) (UniProt P54756). The assay is described as follows: Inhibition of human EPHA5 at 0.5 uM relative to control.
In assay [9] the target is Vascular endothelial growth factor receptor 1 (Homo sapiens) (UniProt P17948). Kind of assay: Inhibition of human Flt1 at 0.5 uM relative to control.
Assay [10] addresses Ephrin type-A receptor 2 (Homo sapiens) (UniProt P29317). The assay is described as follows: Inhibition of human EPHA2 at 0.5 uM relative to control.
Assay [11] addresses Mitogen-activated protein kinase kinase kinase kinase 5 (Homo sapiens) (UniProt Q9Y4K4). Kind of assay: Inhibition of human KHS at 0.5 uM relative to control.
The species named for assay [12] is Homo sapiens. The assay is described as follows: Inhibition of human PDGFR at 0.5 uM relative to control.
Assay [13] deals with TRAF2 and NCK-interacting protein kinase (Homo sapiens) (UniProt Q9UKE5). The assay is described as follows: Inhibition of human TNIK at 0.5 uM relative to control.
The species entered for assay [14] is Homo sapiens. The assay is described as follows: Inhibition of human DDR at 0.5 uM relative to control.
Assay [15] has as its target Ephrin type-A receptor 8 (Homo sapiens) (UniProt P29322). Kind of assay: Inhibition of human EPHA8 at 0.5 uM relative to control.
Assay [16] has as its target STE20-like serine/threonine-protein kinase (Homo sapiens) (UniProt Q9H2G2). Kind of assay: Inhibition of human SLK at 0.5 uM relative to control.
The target in assay [17] is Ephrin type-A receptor 3 (Homo sapiens) (UniProt P29320). Kind of assay: Inhibition of human EPHA3 at 0.5 uM relative to control.
Assay [18] addresses Ephrin type-A receptor 4 (Homo sapiens) (UniProt P54764). The assay is described as follows: Inhibition of human EPHA4 at 0.5 uM relative to control.
Assay [19] concerns the target Tyrosine-protein kinase HCK (Homo sapiens) (UniProt P08631). Kind of assay: Inhibition of human HCK at 0.5 uM relative to control.
The target of assay [20] is Receptor-type tyrosine-protein kinase FLT3 (Homo sapiens) (UniProt P36888). Kind of assay: Inhibition of human Flt3 at 0.5 uM relative to control.
Assay [21] concerns the target Ephrin type-A receptor 7 (Homo sapiens) (UniProt Q15375). Kind of assay: Inhibition of human EPHA7 at 0.5 uM relative to control.

The structures appear in SMILES notation. The source made the active and inactive calls. The calls are words filed in the database; no cut-off is given here.

Chain of STE20-like serine/threonine-protein kinase (Homo sapiens) (Q9H2G2 whole entry, looked up): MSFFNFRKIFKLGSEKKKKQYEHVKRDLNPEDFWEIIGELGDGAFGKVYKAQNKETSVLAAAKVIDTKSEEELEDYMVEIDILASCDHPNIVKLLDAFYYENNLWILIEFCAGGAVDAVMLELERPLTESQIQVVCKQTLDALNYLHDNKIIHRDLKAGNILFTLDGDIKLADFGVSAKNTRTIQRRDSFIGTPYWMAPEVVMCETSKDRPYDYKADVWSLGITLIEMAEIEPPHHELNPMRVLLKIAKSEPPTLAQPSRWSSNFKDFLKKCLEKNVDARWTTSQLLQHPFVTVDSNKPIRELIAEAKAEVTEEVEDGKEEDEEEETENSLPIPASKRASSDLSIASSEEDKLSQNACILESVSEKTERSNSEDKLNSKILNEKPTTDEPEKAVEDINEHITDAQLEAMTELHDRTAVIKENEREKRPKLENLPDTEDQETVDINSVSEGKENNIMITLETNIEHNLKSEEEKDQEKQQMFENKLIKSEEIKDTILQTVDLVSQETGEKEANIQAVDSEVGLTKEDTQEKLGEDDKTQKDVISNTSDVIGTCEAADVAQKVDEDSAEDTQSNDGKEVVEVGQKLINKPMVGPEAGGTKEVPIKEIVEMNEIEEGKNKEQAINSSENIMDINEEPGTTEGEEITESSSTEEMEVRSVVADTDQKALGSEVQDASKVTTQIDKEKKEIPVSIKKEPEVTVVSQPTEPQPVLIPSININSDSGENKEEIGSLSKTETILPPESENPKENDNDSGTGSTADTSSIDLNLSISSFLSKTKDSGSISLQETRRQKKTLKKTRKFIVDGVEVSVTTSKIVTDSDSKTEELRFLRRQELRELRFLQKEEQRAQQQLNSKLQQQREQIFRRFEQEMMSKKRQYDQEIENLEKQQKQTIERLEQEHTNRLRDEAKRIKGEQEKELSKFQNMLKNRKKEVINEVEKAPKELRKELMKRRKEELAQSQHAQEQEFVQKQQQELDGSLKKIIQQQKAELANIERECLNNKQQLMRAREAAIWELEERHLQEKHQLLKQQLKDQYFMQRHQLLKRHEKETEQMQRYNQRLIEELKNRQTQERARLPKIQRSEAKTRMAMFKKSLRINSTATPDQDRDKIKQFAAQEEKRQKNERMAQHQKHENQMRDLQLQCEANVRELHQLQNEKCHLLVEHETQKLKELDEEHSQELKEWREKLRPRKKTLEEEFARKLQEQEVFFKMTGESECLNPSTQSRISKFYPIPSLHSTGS
Chain of Ephrin type-A receptor 8 (Homo sapiens) (P29322 whole entry): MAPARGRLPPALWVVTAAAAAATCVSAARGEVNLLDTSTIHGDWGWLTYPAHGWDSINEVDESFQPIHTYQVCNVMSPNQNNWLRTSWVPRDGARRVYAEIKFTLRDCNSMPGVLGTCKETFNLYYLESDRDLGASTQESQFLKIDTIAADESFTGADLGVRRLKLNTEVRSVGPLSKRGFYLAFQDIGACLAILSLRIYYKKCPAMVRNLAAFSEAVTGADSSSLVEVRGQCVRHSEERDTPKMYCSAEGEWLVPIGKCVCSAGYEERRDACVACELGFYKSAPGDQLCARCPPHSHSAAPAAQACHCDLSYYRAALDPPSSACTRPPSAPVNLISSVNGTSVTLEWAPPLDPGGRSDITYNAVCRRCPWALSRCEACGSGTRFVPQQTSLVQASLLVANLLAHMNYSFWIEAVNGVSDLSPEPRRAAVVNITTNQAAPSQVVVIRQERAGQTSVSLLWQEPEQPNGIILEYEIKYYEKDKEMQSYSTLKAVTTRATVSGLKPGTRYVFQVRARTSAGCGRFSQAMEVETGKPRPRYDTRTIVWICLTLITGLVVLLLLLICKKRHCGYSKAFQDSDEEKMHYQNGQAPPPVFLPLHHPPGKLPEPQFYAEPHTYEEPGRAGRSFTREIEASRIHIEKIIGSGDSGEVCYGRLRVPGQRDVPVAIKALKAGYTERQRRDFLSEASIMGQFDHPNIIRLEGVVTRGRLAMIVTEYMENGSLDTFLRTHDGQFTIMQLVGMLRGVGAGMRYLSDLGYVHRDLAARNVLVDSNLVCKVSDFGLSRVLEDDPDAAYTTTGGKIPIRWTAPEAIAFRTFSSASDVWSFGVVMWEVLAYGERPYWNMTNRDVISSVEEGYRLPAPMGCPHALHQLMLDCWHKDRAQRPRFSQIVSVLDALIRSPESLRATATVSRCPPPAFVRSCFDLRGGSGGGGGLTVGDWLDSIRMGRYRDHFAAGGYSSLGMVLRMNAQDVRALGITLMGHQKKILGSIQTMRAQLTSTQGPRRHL

The term IC50 denotes the concentration needed to halve the response being measured. Low readings indicate greater potency, high ones weaker potency. `COc1cc2ncnc(Oc3ccc(NC(=O)Nc4ccc(Cl)c(C(F)(F)F)c4)c4ccccc34)c2cc1OC`: the inhibition of growth at 10 µM turned out to be 82.9% in the assay on HUVEC [1], 14.9% with A-431 and 95.1% in the assay with MDA-MB-435 [3]. Moreover, the half-maximal inhibitory concentration (IC50) in the assay on MDA-MB-435 [2] was determined as 3.79 µM; with HUVEC [4] it was 2.97 µM.

As for `COc1cc2ncnc(Oc3ccc(NC(=O)Nc4ccc(Cl)c(C(F)(F)F)c4)c4cccnc34)c2cc1OC`, the inhibition of growth at 10 µM in the assay with HUVEC [1] is 51.5%; in the assay with A-431, 21%; with MDA-MB-435 [3], 44.3%.

Regarding `COc1cc2ncnc(Oc3ccc(NC(=O)Nc4cnn(C(C)C)c4)c4ccccc34)c2cc1OC`, the values for the inhibition of growth at 10 µM with HUVEC [1], with A-431 and in the assay with MDA-MB-435 [3] were 93.6%, 49.9% and 27.7%, respectively. Besides, the midpoint of inhibition in the assay with HUVEC [4], the IC50, lay at 0.63 µM.

What is called inhibition is how much of the control response was suppressed. In the case of `COc1cc2ncnc(Oc3ccc(NS(=O)(=O)c4ccccc4)c4ccccc34)c2cc1OC`, the IC50 in assay [5] was more than 10 µM. The compound further showed an inhibition in [6] of 44.3%.

Turning to `CNC(=O)c1cc(Oc2ccc(NC(=O)Nc3ccc(Cl)c(C(F)(F)F)c3)cc2)ccn1` [SORAFENIB], the inhibition of growth at 10 µM in the assay with HUVEC [1] is 84.7%; with A-431, 68.9%; in the assay with MDA-MB-435 [3] it was 91.9%. In addition, the IC50 in the assay on MDA-MB-435 [2] worked out at 2.11 µM; in the assay with HUVEC [4], 1.49 µM.

Turning to `CCN(CC)CCNC(=O)c1c(C)[nH]c(/C=C2\C(=O)Nc3ccc(F)cc32)c1C`, the inhibition entry (in [7]; in assay [8]; in assay [9]; in [10]; in [11]; in the assay filed under Homo sapiens [12]) was “Active” throughout. In addition, the inhibition entry (in [13]; in the assay listed under Homo sapiens [14]; in [15]; in assay [16]; in [17]; in assay [18]) was “Active” throughout. Further, the inhibition entry in assay [19], in assay [20] and in assay [21] was “Active” each time.

`COc1cc2ncnc(Oc3ccc(NC(=O)Nc4cc(C)on4)c4ccccc34)c2cc1OC`: the inhibition of growth at 10 µM was 61.9% with HUVEC [1], -1.52% in the assay on A-431 and 0.23% in the assay on MDA-MB-435 [3].

Consider `COc1cc2ncnc(Oc3ccc(NC(=O)Nc4cccc(C(F)(F)F)c4)c4ccccc34)c2cc1OC`, for which the inhibition of growth at 10 µM is 66.8% in the assay on HUVEC [1], -4.51% in the assay with A-431 and 24.5% with MDA-MB-435 [3]. Moreover, the IC50 in [5] came out at 0.0288 µM. This compound also displayed an inhibition in assay [6] of 99%.

For `COc1cc2ncnc(Oc3ccc(NC(=O)NC4CC4)c4ccccc34)c2cc1OC`, the inhibition of growth at 10 µM in the assay on HUVEC [1] worked out at 63.9%; with A-431, 15.1%; in the assay on MDA-MB-435 [3] it was 1.48%.

The record behind these values is ChEMBL document CHEMBL4028913, “Discovery of Novel Potent VEGFR-2 Inhibitors Exerting Significant Antiproliferative Activity against Cancer Cell Lines” (J Med Chem, 2018).
